Assay results pooled from the literature.
Each line is one published result; the experiments were not run side by side.

| SMILES | target or system | assay | setting | endpoint | result |
| --- | --- | --- | --- | --- | --- |
| O=c1cc(CSc2ccc(N=Cc3ccccc3F)cc2)occ1O |  | ABTS scavenging, absorbance |  | IC50 | 0.03 µM |
| CCOc1ccc(Nc2c3c(nc4ccccc24)CCC3)cc1 | Leishmania donovani | parasite growth | 8 µM, intracellular, amastigote | inhibition | 69% |
| CC[C@H](C)[C@H](NC(=O)[C@H](CCCCN)NC(=O)[C@H](CCCCN)NC(=O)[C@H](CCCCN)NC(=O)[C@H](CC(C)C)NC(=O)[C@H](CCCNC(=N)N)NC(=O)[C@H](CCCCN)NC(=O)[C@@H](N)CC(C)C)C(=O)N[C@@H](CCCCN)C(=O)N[C@@H](CCCCN)C(=O)N[C@@H](CC(C)C)C(=O)N[C@@H](CC(C)C)C(=O)N[C@@H](CCCCN)C(N)=O | A549 | cell growth or viability, MTT | 24 h | IC50 | 164 µM |
| O=c1cc(CSc2ccc(N=Cc3ccccc3C(F)(F)F)cc2)occ1O |  | ABTS scavenging, absorbance |  | IC50 | 39.8 µM |
| CC(C)C[C@H](NC(=O)[C@H](CCCCN)NC(=O)[C@H](CC(C)C)NC(=O)[C@H](Cc1ccccc1)NC(=O)[C@H](CC(C)C)NC(=O)[C@H](CCCCN)NC(=O)[C@H](CCCCN)NC(=O)[C@H](CC(C)C)NC(=O)[C@H](CC(C)C)NC(=O)[C@H](CCCCN)NC(=O)[C@@H](N)CCCNC(=N)N)C(=O)N[C@@H](CCCCN)C(=O)N[C@@H](CCCCN)C(N)=O | A549 | cell growth or viability, MTT | 24 h | IC50 | 164 µM |
| c1ccc(Oc2ccc(Nc3c4c(nc5ccccc35)CCC4)cc2)cc1 | Leishmania donovani | parasite growth | 33.33 µM, promastigote | inhibition | 91% |
| Cc1cc(=O)oc2cc(OCCCC[Se]C#N)ccc12 | A549 | cell growth or viability, SRB |  | GI50 | 0.78 µM |
| N.N.[Cl][Pt][Cl] | WSU-NHL | cell growth or viability, ATP luminescence | 10 µM, 72 h | inhibition | 100% |
| O=C(Nc1ccc(Cl)cc1)Nc1cccc(-c2cn(Cc3ccc(Br)cc3)nn2)c1 | A549 | cell growth or viability, CCK-8 | 20 µM, 72 h | viability | 108% |
| Cc1c(Cl)c(=O)oc2cc(OCCCC[Se]C#N)ccc12 | A549 | cell growth or viability, SRB |  | GI50 | 12 µM |
| O=c1cc(CSc2ccc(N=Cc3ccccc3)cc2)occ1O |  | ABTS scavenging, absorbance |  | IC50 | 0.04 µM |
| N.N.[Cl][Pt][Cl] | A549 | cell growth or viability, MTT | 48 h | IC50 | 46.4 µM |
